Source: ChEMBL document CHEMBL4732185, “Synthesis, biological evaluation and structure-activity relationship of novel dichloroacetophenones targeting pyruvate dehydrogenase kinases with potent anticancer activity” (Eur J Med Chem, 2021)
Active and inactive are the calls of the source. The rule behind the calls is not given here.

Key:
MCF7 [1] = test: Antiproliferative activity against human MCF7 cells assessed as growth inhibition at 10 uM after 72 hrs by MTT assay relative to control; type: functional; conditions: read-out: GI
In short: (§1)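 Single-concentration MTT screen on MCF-7 and A549 cells grown in DMEM + 10% FBS. Cells at 3000–6000/well, cultured overnight, then given compound in buffer with 1% DMSO for 72 h. MTT (0.5 mg/mL) added for 4 h, formazan dissolved in DMSO, A570 read. Percent inhibition reported as the average ± S.D. of three independent measurements.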

MCF7 [2] = test: Antiproliferative activity against human MCF7 cells assessed as growth inhibition at 1 uM after 72 hrs by MTT assay relative to control; type: functional; conditions: for inhibition of growth at 1 µM: read-out: GI; in short: as §1
A549 [3] = test: Antiproliferative activity against human A549 cells assessed as growth inhibition at 10 uM after 72 hrs by MTT assay relative to control; type: functional; conditions: read-out: GI; in short: as §1
A549 [4] = test: Antiproliferative activity against human A549 cells assessed as growth inhibition at 1 uM after 72 hrs by MTT assay relative to control; type: functional; conditions: read-out: GI; in short: as §1
Homo sapiens = species on record: Homo sapiens; test: Inhibition of PDK (unknown origin) using RYHGHSMSDP as substrate at 1 uM after 30 mins by Kinase-Glo luminescent assay
A549 [5] = test: Antiproliferative activity against human A549 cells assessed as growth inhibition after 72 hrs by MTT assay; type: functional, cell-based; conditions: Homo sapiens, A549, 72 h; read-out: IC50
In short: (§2)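 MTT viability assay. Cancer lines seeded at 3000–6000 cells/well and L02 at 7000 cells/well, cultured overnight, then exposed to a full dose range for 72 h. MTT (0.5 mg/mL) added for 4 h, supernatant removed, formazan dissolved in DMSO, absorbance read at 570 nm. IC50 taken as the mean of three independent experiments. Cells grown in DMEM + 10% FBS, 37 °C, 5% CO2.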

MCF7 [6] = test: Antiproliferative activity against human MCF7 cells assessed as growth inhibition after 72 hrs by MTT assay; type: functional, cell-based; conditions: Homo sapiens, MCF7, 72 h; read-out: IC50; in short: as §2
SH-SY5Y = test: Antiproliferative activity against human SHSY-5Y cells assessed as growth inhibition after 72 hrs by MTT assay; type: functional, cell-based; conditions: Homo sapiens, SH-SY5Y, 72 h; read-out: IC50; in short: as §2
HCT-116 = test: Antiproliferative activity against human HCT-116 cells assessed as growth inhibition after 72 hrs by MTT assay; type: functional, cell-based; conditions: Homo sapiens, HCT-116, 72 h; read-out: IC50; in short: as §2
A-375 = test: Antiproliferative activity against human A375 cells assessed as growth inhibition after 72 hrs by MTT assay; type: functional, cell-based; conditions: Homo sapiens, A-375, 72 h; read-out: IC50; in short: as §2
PC-3 = test: Antiproliferative activity against human PC3 cells assessed as growth inhibition after 72 hrs by MTT assay; type: functional, cell-based; conditions: Homo sapiens, PC-3, 72 h; read-out: IC50; in short: as §2
L02 = test: Cytotoxicity against human L02 cells assessed as reduction in cell viability after 72 hrs by MTT assay; type: cell-based; conditions: Homo sapiens, L02, 72 h; read-out: IC50; in short: as §2
[7] = Inhibition of PDK (unknown origin) using RYHGHSMSDP as substrate after 30 mins by Kinase-Glo luminescent assay; parameters: species or system Homo sapiens

| SMILES | inhibition of growth at 10 µM (MCF7 [1]) | inhibition of growth at 1 µM (MCF7 [2]) | inhibition of growth at 10 µM (A549 [3]) | inhibition of growth at 1 µM (A549 [4]) | inhibition (Homo sapiens) | IC50 (A549 [5]) | IC50 (MCF7 [6]) | IC50 (SH-SY5Y) | IC50 (HCT-116) | IC50 (A-375) | IC50 (PC-3) | IC50 (L02) | EC50 [7] | growth inhibition (GI) (MCF7 [2]) |
| --- | --- | --- | --- | --- | --- | --- | --- | --- | --- | --- | --- | --- | --- | --- |
| COc1ccc(Nc2ccc(C(=O)C(Cl)Cl)cc2[N+](=O)[O-])cc1 | 95.9% | 29.2% | 97.7% | 45% | 55.7% | – | – | – | – | – | – | – | – | – |
| O=C(c1ccc(Nc2ccc(F)cc2)c([N+](=O)[O-])c1)C(Cl)Cl | 97.8% | 17.9% | 98.9% | 23.2% | 50.1% | – | – | – | – | – | – | – | – | – |
| O=C(c1ccc(-n2ccnc2)c([N+](=O)[O-])c1)C(Cl)Cl | 90.5% | 24.2% | 96.6% | 30.5% | 20.5% | – | – | – | – | – | – | – | – | – |
| COc1cccc2c1C(=O)c1c(O)c3c(c(O)c1C2=O)C[C@@](O)(C(=O)CO)C[C@@H]3O[C@H]1C[C@H](N)[C@H](O)[C@H](C)O1 [DOXORUBICIN] | 97.5% | 59.8% | 98.5% | 81.2% | – | – | – | – | – | – | – | – | – | – |
| CC(C)c1ccc(Nc2ccc(C(=O)C(Cl)Cl)cc2[N+](=O)[O-])cc1 | 94% | 38.6% | 97% | 75.2% | 80% | 330 nM | 1210 nM | 1000 nM | 700 nM | 900 nM | 380 nM | 1500 nM | 340 nM | – |
| O=C(c1ccc(-c2ccccc2)c([N+](=O)[O-])c1)C(Cl)Cl | 56.2% | 15.8% | 92.6% | 8.9% | 25.6% | – | – | – | – | – | – | – | – | – |
| O=C(c1ccc(-c2ccc(F)cc2)c([N+](=O)[O-])c1)C(Cl)Cl | 91.6% | 30.8% | 95.3% | 44.7% | 12.1% | – | – | – | – | – | – | – | – | – |
| O=C(c1ccc(Nc2ccccc2)c([N+](=O)[O-])c1)C(Cl)Cl | 97.1% | 26.3% | 97.4% | 46.1% | 60.7% | – | – | – | – | – | – | – | – | – |
| O=C(c1ccc(-c2ccsc2)c([N+](=O)[O-])c1)C(Cl)Cl | 43.5% | 7.5% | 94.4% | 14.4% | 26.5% | – | – | – | – | – | – | – | – | – |
| O=C(c1ccc(N2CCCC2)c([N+](=O)[O-])c1)C(Cl)Cl | 94.6% | 23% | 97.3% | 30.6% | 32.4% | – | – | – | – | – | – | – | – | – |
| CC(C)c1ccc(Oc2ccc(C(=O)C(Cl)Cl)cc2[N+](=O)[O-])cc1 | 85.7% | 28.7% | 90.7% | 12.5% | 39.4% | – | – | – | – | – | – | – | – | – |
| O=C(c1ccc(-c2ccc(OC(F)(F)F)cc2)c([N+](=O)[O-])c1)C(Cl)Cl | 97.8% | 24.7% | 93.6% | 36.3% | 21.4% | – | – | – | – | – | – | – | – | – |
| CC(C)c1ccc(Sc2ccc(C(=O)C(Cl)Cl)cc2[N+](=O)[O-])cc1 | 79.8% | 18.9% | 76.3% | 12.9% | 19.5% | – | – | – | – | – | – | – | – | – |
| O=C(c1ccc(N2CCNCC2)c([N+](=O)[O-])c1)C(Cl)Cl | 57% | – | 93.1% | 22.6% | 48.6% | – | – | – | – | – | – | – | – | inactive |
| O=C(c1ccc(C2CC2)c([N+](=O)[O-])c1)C(Cl)Cl | 87.8% | 31.3% | 95.9% | 40.1% | 17.3% | – | – | – | – | – | – | – | – | – |
